What all share (type): cell-based
Test [1] deals with T1, MRGPRX2 (Homo sapiens, UniProt Q96LB1).
T1 sequence (Q96LB1 1-330): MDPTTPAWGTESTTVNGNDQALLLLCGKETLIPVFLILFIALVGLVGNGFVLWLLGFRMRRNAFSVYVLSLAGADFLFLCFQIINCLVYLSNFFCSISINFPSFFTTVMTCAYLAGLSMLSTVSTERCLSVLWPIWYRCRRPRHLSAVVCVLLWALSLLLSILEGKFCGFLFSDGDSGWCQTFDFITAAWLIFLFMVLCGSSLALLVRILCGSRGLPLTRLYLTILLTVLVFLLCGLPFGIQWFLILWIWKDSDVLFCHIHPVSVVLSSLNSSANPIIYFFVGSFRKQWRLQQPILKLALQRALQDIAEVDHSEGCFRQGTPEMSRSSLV
The test can be described thus: calcium mobilization assay, stable MRGPRX2 cell line. To be noted: MRGPRX2-expressing stable cells. The method, boiled down:
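Tetracycline-inducible Flp-In T-Rex HEK-T lines carried FLAG-tagged receptor in pcDNA5/FRT/TO and were kept with 15 μg/ml blasticidin and 100 μg/ml hygromycin B. Expression was induced with 1ug/ml tetracycline for 24 h. The calcium assay used 15,000 cells/well and FLIPR Calcium 4 dye (45 min 37°C, 15 min RT), with 16-point 3-fold dilutions at final 10 μM–0.003 nM. Fluorescence was read for 10 s baseline plus 120 s.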

Test [2] concerns the target T1, MRGPRX2. Kind of test: TANGO β-arrestin recruitment assay, MRGPRX2. The note with it: NCC-1 screen, confirmed in concentration-response studies.
Test [3] deals with T1, MRGPRX2. The test can be described thus: PI hydrolysis assay, MRGPRX2. The method, boiled down:
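HEK-293T cells were transiently transfected with 10 μg receptor DNA per 15 cm dish and seeded the next day on poly-L-lysine in 1% dialyzed FBS. They were labelled 16 h with 1 μCi/well ³H-inositol in inositol-free DMEM. Concentration series were applied in quadruplicate in HBSS/24 mM NaHCO₃/11 mM glucose/15 mM LiCl, pH 7.4, for 1 h at 37°C. Cells were lysed with 50 mM formic acid, and extracts were counted by SPA beads.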

Test [4] has as its target neuromedin B receptor (NMBR; also known as the BB1 bombesin receptor) (Homo sapiens, UniProt P28336). The test can be described thus: TANGO β-arrestin recruitment assay, NMBR.
The target in test [5] is neuromedin B receptor (NMBR; BB1) (Homo sapiens, UniProt P28336). Kind of test: calcium-release. To be noted: BB1-expressing cells.
Test [6] concerns the target BB2 bombesin receptor (GRPR) (Homo sapiens, UniProt P30550). Kind of test: TANGO β-arrestin recruitment assay, BB2.
The target in the next test is BB2 bombesin receptor (Homo sapiens, UniProt P30550). Kind of test: calcium mobilization assay, BB2-expressing cells. The procedure, abridged:
(§1)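 Cells were plated at 15,000/well on poly-L-lysine in DMEM with 500 ug/ml G-418 and 1% dialyzed FBS, then held overnight. Loading was with FLIPR Calcium 4 dye in HBSS/2.5 mM probenecid/20 mM HEPES, pH 7.4–7.8, for 45 min at 37°C plus 15 min at RT. Compounds (10 mM DMSO stocks) ran as 16-point 3-fold dilutions, final 10 μM–0.003 nM. Fluorescence was read 10 s before and 120 s after addition.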

Another test has as its target T2, BB3 bombesin receptor (Homo sapiens, UniProt P32247).
T2 sequence (P32247 1-399): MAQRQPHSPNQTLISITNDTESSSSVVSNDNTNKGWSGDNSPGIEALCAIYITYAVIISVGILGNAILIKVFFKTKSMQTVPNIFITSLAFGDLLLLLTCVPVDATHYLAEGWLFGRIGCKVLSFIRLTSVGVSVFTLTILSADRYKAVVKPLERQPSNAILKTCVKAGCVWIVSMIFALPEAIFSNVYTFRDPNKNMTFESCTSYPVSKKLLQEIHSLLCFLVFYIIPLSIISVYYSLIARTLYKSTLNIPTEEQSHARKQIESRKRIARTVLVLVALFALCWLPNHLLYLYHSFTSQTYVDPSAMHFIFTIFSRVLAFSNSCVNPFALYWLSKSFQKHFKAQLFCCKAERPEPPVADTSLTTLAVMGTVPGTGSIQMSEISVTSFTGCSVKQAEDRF
The test can be described thus: calcium mobilization assay, BB3-expressing cells. The method, boiled down: as §1

The source of these data is PMC4424118 (Nature structural & molecular biology, 2015).

BB2 bombesin receptor, sequence (P30550 whole entry): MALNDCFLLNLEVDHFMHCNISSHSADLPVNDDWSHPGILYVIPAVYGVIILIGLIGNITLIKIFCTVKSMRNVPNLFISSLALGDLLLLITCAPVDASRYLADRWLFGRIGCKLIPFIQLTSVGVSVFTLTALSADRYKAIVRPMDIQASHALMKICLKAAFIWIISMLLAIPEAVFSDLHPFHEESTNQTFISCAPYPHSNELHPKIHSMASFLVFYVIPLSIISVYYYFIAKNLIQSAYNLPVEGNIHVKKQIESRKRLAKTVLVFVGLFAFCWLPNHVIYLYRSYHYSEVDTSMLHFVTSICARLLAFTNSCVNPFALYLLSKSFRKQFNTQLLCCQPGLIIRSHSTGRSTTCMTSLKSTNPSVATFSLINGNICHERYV
BB2 bombesin receptor (GRPR), sequence (P30550 whole entry): as above
neuromedin B receptor (NMBR; BB1), sequence (P28336 whole entry): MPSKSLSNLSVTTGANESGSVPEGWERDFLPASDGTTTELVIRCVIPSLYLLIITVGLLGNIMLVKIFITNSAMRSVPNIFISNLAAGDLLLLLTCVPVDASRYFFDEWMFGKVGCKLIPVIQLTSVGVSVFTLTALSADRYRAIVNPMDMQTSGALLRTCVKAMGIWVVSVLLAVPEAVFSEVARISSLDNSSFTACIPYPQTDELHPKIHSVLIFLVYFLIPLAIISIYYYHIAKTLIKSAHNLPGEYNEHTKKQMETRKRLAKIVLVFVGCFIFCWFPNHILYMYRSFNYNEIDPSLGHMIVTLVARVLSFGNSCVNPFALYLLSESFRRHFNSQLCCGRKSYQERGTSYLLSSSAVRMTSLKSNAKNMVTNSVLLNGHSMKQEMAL
UniProt P28336, sequence (P28336 whole entry): as above

For the molecule `CN1CC[C@]2(c3cccc(O)c3)Cc3nc4ccccc4cc3C[C@H]2C1` [SB 205,607], the calcium mobilization response entry at MRGPRX2 [1] is listed as “concentration-dependent responses”. For the same molecule, the “activity in the TANGO assay at MRGPRX2” value on MRGPRX2 [2] is “most active compounds”. Moreover, the “concentration-dependent activity at MRGPRX2 by PI hydrolysis” value at MRGPRX2 [3] was “confirmed”.
Turning to `CC(C)(C)NC(=O)[C@@H]1C[C@@H]2CCCC[C@@H]2CN1C[C@@H](O)[C@H](Cc1ccccc1)NC(=O)[C@H](CC(N)=O)NC(=O)c1ccc2ccccc2n1` [Saquinavir, saquinavir], in test [4], the “response of BB1 in the TANGO assay” value is “insensitive”. Further, the calcium mobilization response result in test [5] was “did not stimulate a response”; on BB2 bombesin receptor it was “did not stimulate a response”; on BB3 bombesin receptor it was “did stimulate a response”. Moreover, the “response of BB2 in the TANGO assay” value in test [6] was “insensitive”.
